hERG protect: compounds protecting human hERG from proarrhythmic drug block | CHO-hERG, FluxOR thallium flux, dofetilide IC70 present | activation (rescue from dofetilide block), less the hit threshold, % at 10 µM | actives 0.51% (n = 310,000) | AID 1511;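 active means activation above the mean of controls blocked by dofetilide plus 5 SD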;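 further: thallium influx through hERG after potassium depolarization seen as dye fluorescence rise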
Target sequence (Q12809 whole entry, looked up): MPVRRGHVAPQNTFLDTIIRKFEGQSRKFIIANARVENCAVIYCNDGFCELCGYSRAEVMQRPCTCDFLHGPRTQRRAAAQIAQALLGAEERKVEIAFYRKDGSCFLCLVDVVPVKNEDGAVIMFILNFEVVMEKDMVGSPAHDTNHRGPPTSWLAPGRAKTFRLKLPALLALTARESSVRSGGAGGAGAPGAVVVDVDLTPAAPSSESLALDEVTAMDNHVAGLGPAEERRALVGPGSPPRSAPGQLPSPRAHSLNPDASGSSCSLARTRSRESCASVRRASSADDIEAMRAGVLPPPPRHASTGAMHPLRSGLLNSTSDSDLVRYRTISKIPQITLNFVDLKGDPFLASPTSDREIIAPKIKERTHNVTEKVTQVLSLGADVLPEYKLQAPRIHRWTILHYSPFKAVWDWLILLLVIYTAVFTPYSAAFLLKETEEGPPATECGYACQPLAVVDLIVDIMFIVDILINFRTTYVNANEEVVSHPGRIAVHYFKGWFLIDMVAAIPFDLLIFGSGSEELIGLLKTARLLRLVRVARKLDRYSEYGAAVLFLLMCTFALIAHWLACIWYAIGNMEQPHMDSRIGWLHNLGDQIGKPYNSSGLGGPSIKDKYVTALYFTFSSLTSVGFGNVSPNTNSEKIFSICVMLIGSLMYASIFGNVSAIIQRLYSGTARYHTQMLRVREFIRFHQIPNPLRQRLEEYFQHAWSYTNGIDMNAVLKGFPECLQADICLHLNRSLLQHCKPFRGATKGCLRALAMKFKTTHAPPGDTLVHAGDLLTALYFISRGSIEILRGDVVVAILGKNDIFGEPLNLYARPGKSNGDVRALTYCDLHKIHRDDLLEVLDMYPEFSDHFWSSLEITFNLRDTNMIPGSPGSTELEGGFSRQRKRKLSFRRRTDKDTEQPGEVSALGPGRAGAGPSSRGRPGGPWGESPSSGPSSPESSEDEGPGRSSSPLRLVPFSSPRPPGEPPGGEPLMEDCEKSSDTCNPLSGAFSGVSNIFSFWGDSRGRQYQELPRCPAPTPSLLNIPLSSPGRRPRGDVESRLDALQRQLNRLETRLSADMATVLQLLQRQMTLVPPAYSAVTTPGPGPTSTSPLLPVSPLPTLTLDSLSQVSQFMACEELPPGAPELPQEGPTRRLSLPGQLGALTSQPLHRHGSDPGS
SUMO Mot1 rescue: SUMOylation pathway inhibition by Mot1-301 growth rescue; S. cerevisiae Mot1-301 growth rescue, ATP luminescence, 38.5C; percent above DMSO median, 100 means doubled; growth rescue, % at 18.8 µM; actives 1% (n = 320,000);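 active means every valid replicate shows activation above 250% relative to neutral control wells; inactive means the rest, any valid replicate at or below 250%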;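 further: OY570 slx delta 5 strain wells were the positive control but not used for scaling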
AI-2 QS mod: Vibrio harveyi AI-2 quorum sensing modulation; Vibrio harveyi JMH597 AI-2 luminescence/OD600 ratio, 9 h; active compounds read low; strain lacks LuxN and CqsS sensors; 0 = neutral-control median; AID 2094; activity change, % at 7.5 µM; actives 0.4% (n = 300,000); in the data active means activity change below about -75%, passing the limit was not always enough; inconclusive means no clear call, values can overlap the other calls;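 further: luminescence divided by OD600 gain over 9 h not by final OD600 alone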
KCNQ1 pot: human KCNQ1 channel potentiation or activation | P51787 | CHO-K1 KCNQ1, thallium flux FluxOR fluorescence; active compounds read high | B-score at 10 µM | actives 0.35% (n = 310,000) | AID 2648;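 active means fluorescence ratio B-score, a plate-corrected score, at least three library SD, with initial intensity B-score within 5 SD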
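assay system = CHO-K1 cells stably expressing KCNQ1 | medium = assay buffer, equal DMSO in all wells | timing = 37 °C overnight plating, 90-min dark dye load, 20-min compound pretreatment | measured by = kinetic FluxOR thallium fluorescence, 10-s 1-Hz baseline, 110-s post-stimulus read | measure = fluorescence change relative to baseline, converted to B score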
KCNQ1 inh: inhibitors of human KCNQ1 potassium channel; P51787; CHO-K1 KCNQ1, FluxOR thallium flux fluorescence; active compounds read high; B-score at 10 µM; actives 1.3% (n = 310,000);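 active means compounds whose thallium flux B-score, printed positive for inhibition, exceeds three library SD while starting fluorescence stays within three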;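 further: channel opened by potassium depolarization with thallium stimulus after 20 min compound exposure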
Cl transport mod: modulates chloride dependent transport by human KCC2 | Q9H2X9 | KCC2 cells, thallium flux FluoZin-2 fluorescence | B-score of Tl+ flux slope (higher = more flux/activation; lower = inhibition) at 10 µM | actives 2.2% (n = 190,000) | AID 1456;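 active means thallium flux slope and its plate-corrected score both differing from the plate sample mean at a set confidence after two filtering rounds, in either direction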;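 further: slope of fluorescence scaled to starting intensity during 10 to 20 s after thallium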
KCC2 secondary: KCC2 (human) modulation, secondary assay | shares compounds with Cl transport mod | HEK293-KCC2, thallium flux, FluoZin2 fluorescence; active compounds read high | normalised thallium flux (F/F0 slope) at 10 µM | actives 15% (n = 3,700) | AID 1713;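 active means thallium flux slope above the same plate's solvent-only control mean plus 3 SD; inconclusive means the two replicate wells disagree; inactive means no significant difference from solvent-only control wells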
KCC2 bumet counter: thallium flux persisting under bumetanide in KCC2 cells, counter-screen secondary assay | shares compounds with Cl transport mod | HEK293-KCC2 + bumetanide/ouabain, thallium flux FluoZin2; active compounds read high | normalized thallium flux at 10 µM | actives 49% (n = 3,700) | AID 1714;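 active means thallium entry rate above the same plate's blocked-transporter control wells by more than 3 SD; inconclusive means the two repeat wells disagree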;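 further: raw slope of fluorescence over initial fluorescence between 10 and 20 s after thallium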
KCC2 secondary2: KCC2 (human) modulation, second secondary assay. normalized thallium flux at 10 µM. actives 23% (n = 3,700). shares compounds with Cl transport mod. HEK293-KCC2, thallium flux FluoZin2 fluorescence; actives lie on both sides; F/F0 rise rate, 10–20 s post-thallium. AID 1715;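 active means thallium flux slope more than 3 SD above or below the plate's solvent-only control mean, mostly below; inconclusive means the two repeat wells disagreed; inactive means no significant shift from solvent-only controls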;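 further: raw slope with 0.1% DMSO as baseline and bumetanide as block control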
HEK293 Tl flux: counter-screen for KCC2 modulators: effect in parental HEK293 cells; actives 46% (n = 3,700); thallium flux rate (normalised fluorescence) at 10 µM; thallium flux FluoZin2, ouabain; baseline-ratio fluorescence slope, 10–20 s after thallium; shares compounds with Cl transport mod;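 active means thallium flux rate significantly above the same plate's solvent-only control wells, beyond their mean plus 3 SD; inconclusive means the two replicate wells gave conflicting results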
KCC2 retest ouab: confirmation of human KCC2 modulators with ouabain; shares compounds with Cl transport mod; HEK293-KCC2, thallium flux FluoZin2 fluorescence; bidirectional: low = inhibitor, high = activator; raw Tl+ flux slope (below DMSO = inhibition, above = activation) at 10 µM; actives 48% (n = 3,700);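 active means thallium flux slope beyond 3 SD from same-plate DMSO control mean in most replicates, usually higher, sometimes lower; inconclusive means repeat tests gave conflicting results; inactive means no significant difference from controls in most replicates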;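 further: slope of initial-normalized fluorescence between seconds 10 and 20 after thallium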
HEK counter2: counter-screen for KCC2 modulators: effect in parental HEK293 cells | shares compounds with Cl transport mod | thallium flux FluoZin-2 fluorescence slope | thallium flux slope at 10 µM | actives 33% (n = 3,700);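 active means thallium flux slope above the same plate's solvent-control mean plus 3 SD in both duplicate wells; inconclusive means duplicate wells that disagreed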;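 further: run without ouabain in cells lacking the KCC2 cotransporter; slope of fluorescence scaled to its starting value between 10 and 20 s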
* marks the source's active call; other numbers are inactive results. The list is not random: actives were taken first. Their share in the collection is about 4.2%.

For CCOc1ccc(CCNC(=O)C2CCC(=O)N2CCc2ccccc2)cc1OCC (configuration not stated) the results were hERG protect -9, SUMO Mot1 rescue -7, AI-2 QS mod -3, KCNQ1 pot inactive, KCNQ1 inh inactive, KCC2 secondary 0.016, KCC2 bumet counter 0.004, KCC2 secondary2 0.031, HEK293 Tl flux 0.0069, KCC2 retest ouab 0.016 and HEK counter2 0.0098.
Cc1nn(-c2ccccc2)c(Cl)c1/C=N/NC(=O)c1cccc(S(=O)(=O)N2CCCC2)c1 was read as hERG protect 0, SUMO Mot1 rescue 7, AI-2 QS mod 21, KCNQ1 pot inactive, KCNQ1 inh inactive and Cl transport mod 0.32.
`CC1CC(NS(=O)(=O)c2cccs2)CC(C)(C)C1` (configuration not stated) gave hERG protect -1, SUMO Mot1 rescue 35, AI-2 QS mod 6, KCNQ1 pot inactive, KCNQ1 inh inactive and Cl transport mod 1.
For Cc1cc(C)c2nc(SC3CCOC3=O)cc(C)c2c1 (configuration not stated) the results were hERG protect -7, SUMO Mot1 rescue -19, AI-2 QS mod 9, KCNQ1 pot inactive, KCNQ1 inh inactive, Cl transport mod 11*, KCC2 secondary 0.0083, KCC2 bumet counter inconclusive, KCC2 secondary2 0.031, HEK293 Tl flux 0.011*, KCC2 retest ouab 0.047 and HEK counter2 inconclusive.
COc1ccccc1C(CC(=O)Nc1ccc(Cl)cc1)c1ccc(OC(C)C)cc1 (configuration not stated) was read as hERG protect -6, SUMO Mot1 rescue 12, AI-2 QS mod 14, KCNQ1 pot inactive, KCNQ1 inh inactive and Cl transport mod -1.1.
`Cc1ccc2cccc(NC(=S)NC(=O)c3c(Br)cnn3C)c2n1` gave hERG protect -14, SUMO Mot1 rescue 230, AI-2 QS mod 0, KCNQ1 pot inactive, KCNQ1 inh inactive, Cl transport mod 5.7*, KCC2 secondary 0.0067, KCC2 bumet counter 0.015*, KCC2 secondary2 0.027, HEK293 Tl flux 0.014*, KCC2 retest ouab 0.029* and HEK counter2 0.012*.
Screening C/C(=N\NC(=S)NCc1ccccc1)c1ccc(Cl)s1 returned hERG protect -4, SUMO Mot1 rescue 11, AI-2 QS mod 24, KCNQ1 pot inactive, KCNQ1 inh inactive, Cl transport mod 10*, KCC2 secondary 0.0097, KCC2 bumet counter 0.017*, KCC2 secondary2 0.034, HEK293 Tl flux inconclusive, KCC2 retest ouab 0.026* and HEK counter2 0.012.
`Cc1c(OCC(=O)NCCN2CCOCC2)ccc2c(-c3ccccc3)cc(=O)oc12` gave hERG protect -3, SUMO Mot1 rescue 6, AI-2 QS mod 12, KCNQ1 pot inactive and KCNQ1 inh inactive.
For CC1CC(C)CN(c2oc(Cc3ccccc3)nc2C#N)C1 (configuration not stated) the results were hERG protect -3, SUMO Mot1 rescue -6, AI-2 QS mod 23, KCNQ1 pot inactive, KCNQ1 inh inactive and Cl transport mod -2.5.
`C/C(=N\NC(=S)Nc1ccc(C)c(C)c1)c1ccc(N2CCOCC2)cc1` gave hERG protect -7, SUMO Mot1 rescue 2, AI-2 QS mod 16, KCNQ1 pot inactive, KCNQ1 inh inactive, Cl transport mod 5*, KCC2 secondary 0.011, KCC2 bumet counter 0.033*, KCC2 secondary2 0.032, HEK293 Tl flux 0.015*, KCC2 retest ouab 0.023 and HEK counter2 0.011.
O=C(CCN1C(=O)c2ccccc2S1(=O)=O)Nc1nc2c(s1)CCCC2 was read as hERG protect -15, SUMO Mot1 rescue -2, AI-2 QS mod -31, KCNQ1 pot inactive, KCNQ1 inh inactive, Cl transport mod -3.8*, KCC2 secondary 0.0077, KCC2 bumet counter 0.0059, KCC2 secondary2 0.03, HEK293 Tl flux 0.0071, KCC2 retest ouab 0.015* and HEK counter2 0.011.
Screening Cc1nc(SCCc2nc3ccccc3[nH]2)c2oc3ccccc3c2n1 returned SUMO Mot1 rescue 8.
Screening CC(OC(=O)c1ccccc1Br)C(=O)Nc1nc(-c2cccc([N+](=O)[O-])c2)cs1 (configuration not stated) returned hERG protect -4, SUMO Mot1 rescue -8, AI-2 QS mod 44, KCNQ1 pot inactive, KCNQ1 inh inactive and Cl transport mod -0.0013.
For O=c1oc2ccccc2c(NCc2cccc(F)c2)c1[N+](=O)[O-] the results were hERG protect -8, SUMO Mot1 rescue -4, AI-2 QS mod 5, KCNQ1 pot inactive, KCNQ1 inh inactive, KCC2 secondary 0.0074, KCC2 bumet counter 0.0057, KCC2 secondary2 0.03, HEK293 Tl flux 0.0066, KCC2 retest ouab 0.022* and HEK counter2 0.01.
For CCOC(=S)SCC(=O)Nc1nc(C)c(C)s1 the results were hERG protect -10, AI-2 QS mod -1, KCNQ1 pot inactive, KCNQ1 inh inactive and Cl transport mod 0.31.
Screening COc1ccc(OCCCc2c(C)n[nH]c2C)cc1 returned hERG protect -7, AI-2 QS mod 17, KCNQ1 pot inactive, KCNQ1 inh inactive, Cl transport mod 4.8*, KCC2 secondary 0.0088, KCC2 bumet counter 0.0068, KCC2 secondary2 0.03, HEK293 Tl flux 0.0077, KCC2 retest ouab 0.033 and HEK counter2 inconclusive.
`O=C(c1ccco1)N1CCCC(c2nc3c(nnn3Cc3ccccc3)c(=O)[nH]2)C1` (configuration not stated) gave hERG protect -6, SUMO Mot1 rescue -6, AI-2 QS mod 19, KCNQ1 pot inactive and KCNQ1 inh inactive.

Screens: PubChem BioAssay, several laboratories
